Data on 79 compounds can be found in PubChem BioAssay AID1656 (Sanford-Burnham Center for Chemical Genomics, 2009).

Among all 240,000 compounds or so, about 950 (0.4%) were called active. This is one part of a sample in which actives are shown more often than they occur.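 Rule for the calls: active = lipid droplet intensity inhibited by at least 50%, with more than 500 cells counted; inconclusive = wells with under 300 cells, treated as cytotoxic; inactive = the rest.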

The assay can be described thus: inhibitors of hepatocyte lipid droplet formation, primary screen, imaging, high-throughput imaging, BODIPY stain (AID 1656).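 For cell count: cells counted across two imaged fields per well.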 The note with it: AML12 mouse hepatocytes, oleate lipid droplets, at 6.5 µM; cell count: measured here: cell count, cytotoxicity flag; inhibition: stronger effect = higher value. The method in brief:
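Test system: AML12 mouse liver cells; schedule: overnight exposure; technique: high-content imaging of BODIPY-stained droplets and DAPI nuclei; read-out: % inhibition of corrected integrated BODIPY droplet signal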
A word on the inhibition: it is the change of the read-out against control, counted positive when it falls. Consider `CCOC(=O)CC1C(=O)NCCN1c1nc2c(C)cccn2c(=O)c1/C=C1\SC(=S)N(C(C)CC)C1=O` (stereo not drawn), for which the cell count was 696 cells and the inhibition was 36.8% (inactive).
The matching figures for `COc1ccc(N(CC(=O)Nc2cc(OC)cc(OC)c2)S(=O)(=O)c2c(C)n[nH]c2C)cc1`: 704 cells and -4% (inactive).
Regarding `C=CCSc1nnc(N2C(=O)C(O)=C(C(=O)c3ccco3)C2c2ccc(F)cc2)s1` (stereo not drawn), the cell count is 710 cells and the inhibition was -21.4% (inactive).
As for `CCCc1cc(C(=O)N2CCCC(CO)(CCCc3ccccc3)C2)n(C)n1` (stereo not drawn), the cell count amounted to 631 cells and the inhibition was -27.5% (inactive).
For `COc1ccccc1N1CCN(S(=O)(=O)c2ccc3c(c2)NC(=O)CS3)CC1`, the cell count was found to be 687 cells and the inhibition is -12.7% (inactive).
Regarding `Cc1ccc2sc(N(CCN(C)C)C(=O)/C=C/c3cccs3)nc2c1C`, the cell count is 660 cells and the inhibition was 4.4% (inactive).
The corresponding values for `O=[N+]([O-])c1ccccc1N/N=C1\CCc2ccccc21` are 658 cells and 60.3% (active).
For `Cc1cc(N2CCN(c3ccccc3)CC2)nc(N2CCOCC2)n1`, the cell count is 649 cells and the inhibition was -5.7% (inactive).
With `Cc1c2cnn(CC(=O)NCCCN3CC(C)CC(C)C3)c(=O)c2c(C)n1Cc1ccc(Cl)cc1` (stereo not drawn), the cell count stood at 643 cells and the inhibition is -27.4% (inactive).
Turning to `CC(=O)N1CCN(c2ccccc2NC(=S)NC(=O)c2cc3ccccc3o2)CC1`, the cell count worked out at 682 cells and the inhibition is 29.4% (inactive).
Turning to `Cc1ccc(-c2csc(NC(=O)Cc3cccs3)n2)cc1C`, the cell count was 732 cells and the inhibition is 12.4% (inactive).
As for `N#C/C(=C/c1ccc(N2CCOCC2)o1)C(=O)N1CCOCC1`, the cell count is 636 cells and the inhibition is -9.6% (inactive).
For the compound `COc1ccccc1CNC(=O)C1CCN(S(=O)(=O)c2ccc3c(c2)CC(C)N3C(=O)C2CC2)CC1` (stereo not drawn), the cell count came to 719 cells and the inhibition was -4.5% (inactive).
The corresponding values for `Cc1cc(NC(=O)CSc2nc(C(C)C)nc3sc4c(c23)CCC(C)C4)no1` (stereo not drawn) are 668 cells and 105% (active).
The matching figures for `COc1ccc(-c2csc(NC(=O)CCCc3cccs3)n2)cc1`: 687 cells and -3.2% (inactive).
Take `O=[N+]([O-])c1cc(C(F)(F)F)ccc1NN=C1CCCC1`: the cell count was 631 cells and the inhibition is 1.6% (inactive).
Take `CCOC(=O)C1=C(C)OC(N)=C(C#N)C1c1cncc(-c2ccc(F)cc2)c1` (stereo not drawn): the cell count turned out to be 619 cells and the inhibition was -2.2% (inactive).
`CSCCC(NS(=O)(=O)c1ccccc1F)C(=O)N1CC=C(c2ccccc2)CC1` (stereo not drawn): the cell count worked out at 678 cells and the inhibition was -35.6% (inactive).
As for `COc1ccc(NC(=O)NCCN2CCN(c3ccc(C)cc3)CC2)c(Cl)c1`, the cell count was 800 cells and the inhibition is -0.4% (inactive).
For `CCOc1cc(NC(=O)Nc2ccccc2)c(OCC)cc1NC(=O)CC`, the cell count was 783 cells and the inhibition is 4.2% (inactive).
As for `COc1ccc(-c2nonc2NC(=O)c2oc3ccc(F)cc3c2C)cc1OC`, the cell count came to 738 cells and the inhibition is 39.5% (inactive).
Regarding `Cc1sc2nc(SCCO)n(-c3ccccc3)c(=O)c2c1C`, the cell count was 835 cells and the inhibition was -15% (inactive).
For the compound `COc1cccc(/C=C(/CC(=O)Nc2ccc(N3CCOCC3)cc2)c2nc3ccccc3s2)c1`, the cell count was determined as 578 cells and the inhibition is 77.8% (active).
Turning to `CCN(C(=O)COc1ccc(C(=O)c2ccccc2)cc1)c1ccccc1`, the cell count amounted to 592 cells and the inhibition is -18.3% (inactive).
The matching figures for `O=C(C1CCCN(S(=O)(=O)c2ccc([N+](=O)[O-])cc2)C1)N1CCCCC1` (stereo not drawn): 814 cells and 0.4% (inactive).
In the case of `CCN1C(=O)/C(=C2/Sc3ccccc3N2CCCS(=O)(=O)O)SC1=S`, the cell count worked out at 691 cells and the inhibition was -5.7% (inactive).
Take `COCCc1nn2c(=O)cc(COC(=O)c3cc(OC)c(OC)c(OC)c3)nc2s1`: the cell count amounted to 701 cells and the inhibition was 7.1% (inactive).
With `CCCc1ccc(-c2csc(NC(=O)Cc3cccs3)n2)cc1`, the cell count was 774 cells and the inhibition is 71% (active).
With `CCC(=O)N1CCN(c2ccccc2NC(=O)COc2cccc(C)c2C)CC1`, the cell count amounted to 823 cells and the inhibition is -15% (inactive).
Regarding `CCCCN(CCCC)CCCNC(=O)CN1C(=O)COc2ccc(S(=O)(=O)N3CCC(C)CC3)cc21`, the cell count turned out to be 789 cells and the inhibition was 10.1% (inactive).
Regarding `CC(Cc1cccs1)N(Cc1ccc(Cl)cc1)C(=O)c1ccncc1` (stereo not drawn), the cell count is 838 cells and the inhibition was -16% (inactive).
The matching figures for `COc1ccc(C(C(=O)NC(C)(C)C)N(Cc2ccc(F)cc2)C(=O)CCC(=O)Nc2cc(C)on2)cc1` (stereo not drawn): 757 cells and 96.7% (active).
On to `CCC1=Nc2cc(C(=O)NCCN3CCCC3)ccc2Sc2ccc(C)cc21`, for which the cell count was 726 cells and the inhibition is 4.6% (inactive).
In the case of `C=C(C)Cn1c(N2CCCC2)nc2c1c(=O)[nH]c(=O)n2C`, the cell count was 632 cells and the inhibition is -2.2% (inactive).
As for `O=S(=O)(c1ccc(Br)cc1)c1nc(-c2ccccc2)oc1N1CCOCC1`, the cell count stood at 610 cells and the inhibition is -17.8% (inactive).
On to `CC(C)(COC(=O)Nc1ccccc1)COC(=O)Nc1ccccc1`, for which the cell count came out at 842 cells and the inhibition is 2% (inactive).
The matching figures for `O=C(CCCN1C(=O)/C(=C\c2ccco2)SC1=S)Nc1cccc2ccccc12`: 553 cells and -6.6% (inactive).
With `CC(C)c1ccc2oc(=O)cc(CN3CCN(Cc4ccccc4)CC3)c2c1`, the cell count stood at 850 cells and the inhibition was -0.8% (inactive).
For `CN1CCN(CCNC(=O)Nc2ccccc2[N+](=O)[O-])CC1`, the cell count stood at 440 cells and the inhibition is 10.2% (inactive).
For the compound `COc1cccc(N(CC(=O)NC2CCCCCC2)S(=O)(=O)c2ccccc2)c1`, the cell count was determined as 750 cells and the inhibition is 2.3% (inactive).
Regarding `CCc1cccc(NC(=O)CCCN2C(=O)C(c3ccccc3)Oc3cccnc32)c1` (stereo not drawn), the cell count is 663 cells and the inhibition was -3.4% (inactive).
Turning to `Cc1ccc2cc(C)c(N3CCN(c4ccc(F)cc4)CC3)nc2c1`, the cell count came out at 820 cells and the inhibition is 15% (inactive).
As to `COc1ccc(/C=C(\NC(=O)c2ccc(OCC(C)C)cc2)C(=O)OCc2ccco2)cc1`, the cell count came to 607 cells and the inhibition was 74.3% (active).
Regarding `O=C1CCC(C(=O)N2CCN(c3ccccc3Cl)CC2)CN1CC1CCCCC1` (stereo not drawn), the cell count worked out at 746 cells and the inhibition was 0% (inactive).
The matching figures for `COc1ccc(/C=C(/CC(=O)Nc2ccc(C)cc2)c2nc3ccccc3s2)cc1`: 713 cells and -0.1% (inactive).
For the compound `Cc1ccc(NC(=O)O/N=C/c2cccc([N+](=O)[O-])c2)cc1`, the cell count came to 427 cells and the inhibition is -4.6% (inactive).
With `CCOC(=O)N1CCN(C(=O)c2ccc3c(=O)n(CCc4ccc(OC)c(OC)c4)c(=O)[nH]c3c2)CC1`, the cell count is 684 cells and the inhibition is 16.5% (inactive).
As to `Cn1nccc1C(=O)NC1CCCc2c1cnn2-c1ccccc1F` (stereo not drawn), the cell count is 545 cells and the inhibition was -55.5% (inactive).
The corresponding values for `COc1ccc(C(=O)NC2CCCc3c2cnn3-c2cccc(C)c2C)c(OC)n1` (stereo not drawn) are 767 cells and -1.4% (inactive).
On to `Cc1nn(C(C)C(=O)NCCC2=CCCCC2)c(=O)c2nn(-c3ccccc3)c(C)c12` (stereo not drawn), for which the cell count worked out at 685 cells and the inhibition was -3.8% (inactive).
Take `Cc1cccc2c1cnn2C(=O)CCC(=O)NC1CCCCC1`: the cell count is 740 cells and the inhibition was -7.9% (inactive).
Consider `CC(=O)N1c2ccc(S(=O)(=O)N3CCC(C(=O)N4CCN(c5ccccc5)CC4)CC3)cc2CC1C` (stereo not drawn), for which the cell count worked out at 669 cells and the inhibition was -1.7% (inactive).
As to `COc1ccc(CCNC(=O)c2ccccc2OCc2ccccc2)cc1`, the cell count came out at 773 cells and the inhibition is -18.7% (inactive).
The matching figures for `Cc1cc(Nc2ccc(N3CCOCC3)cc2)c2cccc(C)c2n1`: 761 cells and 11.3% (inactive).
The corresponding values for `COc1cc(/C=N/NC(=O)c2ccoc2C)ccc1OCCN1CCCCC1` are 729 cells and 4.7% (inactive).
As for `CCOc1ccc(CCNC(=O)C(CC)n2nc(C)n3c(cc4sccc43)c2=O)cc1OCC` (stereo not drawn), the cell count came to 786 cells and the inhibition was 85.5% (active).
In the case of `COCCCNC(=O)CN1C(=O)CSc2ccc(S(=O)(=O)N3CCOCC3)cc21`, the cell count was 798 cells and the inhibition was 59.7% (active).
The corresponding values for `O=C(CN1CCOCC1)Nc1ccccc1` are 743 cells and 1.4% (inactive).
In the case of `COc1ccccc1CNC(=O)[C@@H]1CCCN1C(=O)[C@@H]1Cc2ccccc2CN1C(=O)OC(C)(C)C`, the cell count stood at 737 cells and the inhibition was -4.8% (inactive).
`Cc1ccccc1NC(=O)CSc1ccc2nnc(-c3ccccn3)n2n1`: the cell count was 640 cells and the inhibition is 22.7% (inactive).
Take `COc1ccc(C(=O)NC2CC(C)(C)Cc3c2cnn3-c2ccccc2C)o1` (stereo not drawn): the cell count turned out to be 621 cells and the inhibition was -21% (inactive).
On to `CCC(C(=O)NCc1ccc(OC)cc1)n1nc(C)n2c(cc3occc32)c1=O` (stereo not drawn), for which the cell count came out at 780 cells and the inhibition is -2.7% (inactive).
In the case of `COc1ccc(C)cc1N(C(=O)Cn1nnc(-c2ccc(C)o2)n1)C(C(=O)NC1CCCC1)c1ccncc1` (stereo not drawn), the cell count worked out at 749 cells and the inhibition was -20.1% (inactive).
As to `COc1ccc(-c2c(C#Cc3ccccc3)c3ccccc3n2C)cc1`, the cell count was determined as 742 cells and the inhibition is -11.3% (inactive).
For `COc1ccc(/C=C2\SC(=S)N(CCCC(=O)NC3CCCC3)C2=O)cc1OC`, the cell count came out at 711 cells and the inhibition was -15.3% (inactive).
The matching figures for `COc1ccc(NC(=O)CN2C(=O)CSc3ccc(S(=O)(=O)N4CCC(C)CC4)cc32)cc1`: 698 cells and -8.1% (inactive).
Take `CCN(CC)c1ccc(NC(=O)CCc2nnc3ccc(N4CCCCC4)nn23)c(C)c1`: the cell count is 801 cells and the inhibition is 3.4% (inactive).
For the compound `COc1cc(/C=N/NC(=O)c2cccnc2)ccc1OC(=O)c1cccc(Br)c1`, the cell count amounted to 669 cells and the inhibition is -11.9% (inactive).
As to `O=S(=O)(c1ccc(Cl)cc1)c1nc(-c2ccco2)oc1N1CCCCC1`, the cell count stood at 633 cells and the inhibition was -18% (inactive).
Turning to `O=C1Nc2ccc(Br)cc2/C1=N/N=C/C1=C(N2CCOCC2)C(=C\c2ccccc2)/CC1`, the cell count stood at 750 cells and the inhibition is 55.6% (active).
The corresponding values for `COc1cc(/C=C/C(=O)N2CCc3ccccc3C2)cc(OC)c1OC` are 825 cells and 0% (inactive).
Consider `Cc1cc(C(=O)Cn2cnc3cc([N+](=O)[O-])ccc3c2=O)c(C)n1CC1CCCO1` (stereo not drawn), for which the cell count was 680 cells and the inhibition is -0.6% (inactive).
In the case of `O=C(c1ccc(F)cc1)N1CCCC(C(=O)N2CCCCC2)C1` (stereo not drawn), the cell count is 708 cells and the inhibition was -8.5% (inactive).
The corresponding values for `COc1ccccc1NC(=O)CCCc1c[nH]c2ccccc12` are 740 cells and -19.1% (inactive).
`Cc1c(C(=O)N(Cc2ccccc2)Cc2cccnc2)cnn1-c1ccc(F)cc1`: the cell count is 648 cells and the inhibition was -6% (inactive).
For `CCOCCCNc1nc(-c2ccccc2)nc2ccccc12`, the cell count was determined as 835 cells and the inhibition is 1.2% (inactive).
For `CCn1cc(CN2CCN(CC(C)(C)C)C(CCO)C2)c2ccccc21` (stereo not drawn), the cell count amounted to 814 cells and the inhibition is 5.1% (inactive).
Consider `Cc1ccc(CNC(=O)CCS(=O)(=O)c2ccc3c(c2)CC(C)N3C(=O)C2CC2)o1` (stereo not drawn), for which the cell count is 715 cells and the inhibition was -2.5% (inactive).
The matching figures for `O=C(CSc1nc2nccnc2c(=O)n1Cc1cccs1)Nc1ccccc1F`: 782 cells and 2.9% (inactive).
